GI50, TGI and LC50 (concentration killing 50% of initial cells) data for 3 compounds are collected here from ChEMBL document CHEMBL4665645, “Role of the NMDA Receptor in the Antitumor Activity of Chiral 1,4-Dioxane Ligands in MCF-7 and SKBR3 Breast Cancer Cells” (ACS Med Chem Lett, 2019).

Some results are limits rather than exact numbers.

For assay [1], the system named is SK-BR-3. Description: Cytotoxicity against human SK-BR-3 cells assessed as reduction in cell viability incubated for 48 hrs by SRB assay. The format is functional. The procedure, abridged:
(§1)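 Followed the NCI SRB protocol: cells exposed 48 h to a range of concentrations. GI50 is the concentration giving 50% net growth inhibition; TGI is 100% growth inhibition; LC50 kills 50% of initial cells. Mean ± SE of three separate experiments.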
(In general: Sulforhodamine B stains cellular protein and so reports cell mass.)

Assay [2] deals with MCF7. In words: Cytotoxicity against human MCF7 cells assessed as reduction in cell viability after 48 hrs by SRB assay. The assay is classed as functional. The procedure, abridged: as §1

With `CN[C@]1(c2ccccc2Cl)CCCCC1=O` [ESKETAMINE], in assay [1], the concentration for 50% growth inhibition (GI50) is greater than 300 µM and the TGI was greater than 300 µM. In assay [2], the GI50 is greater than 300 µM and the TGI was greater than 300 µM.
In the case of `C[C@]12N[C@H](Cc3ccccc31)c1ccccc12` [DIZOCILPINE], in assay [1], the GI50 is greater than 300 µM and the TGI is greater than 300 µM. Moreover, in assay [2], the concentration for 50% growth inhibition (GI50) was greater than 300 µM and the TGI is greater than 300 µM.
For the compound `NC[C@H]1COC[C@](c2ccccc2)(C2CCCCC2)O1` (relative stereo), in assay [1], the GI50 came out at 23.8 µM, the LC50 (concentration killing 50% of initial cells) is greater than 300 µM and the TGI came out at 192 µM. In assay [2], the GI50 was determined as 65.3 µM, the LC50 (concentration killing 50% of initial cells) turned out to be 176 µM and the TGI was found to be 107 µM.

The GI50 is the concentration at which growth is held to half of that of the control. What is called TGI is the concentration at which net growth stops.
